For experiment [1], the system named is Osteoclast. The experiment in a line: Inhibition of RANKL/M-CSF-induced osteoclast differentiation in mouse bone marrow-derived osteoclasts assessed as reduction in formation of TRAP-positive cells after 5 days. In kind it is functional, cell-based. In short, it runs like this:
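Bone marrow cells from 4-week-old mice were primed 24 h with 30 ng/mL M-CSF, then cultured with 100 ng/mL RANKL plus 30 ng/mL M-CSF. Compound was present or absent and medium was renewed every 2 days. On day 5 cells were fixed in 4% paraformaldehyde and TRAP-stained 1 h at 37 °C. Multinucleated TRAP-positive cells with ≥3 nuclei were counted as osteoclasts.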

The species entered for experiment [2] is Mus musculus. The experiment in a line: Activation of Wnt signaling pathway in mouse MC3T3-E1 cells assessed as increase in Runx2 protein expression up to 4 uM after 48 hrs in presence of ascorbic acid and beta-glycerophosphate by Western blot analysis. In kind it is cell-based. The procedure, abridged:
(§1)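 MC3T3-E1 cells given 400 μM ascorbic acid plus 5 mM β-glycerophosphate, exposed to test compound or not for 48 h. Lysed in boiling SDS sample buffer, protein measured by BCA. 40−50 μg of lysate run on 8% or 10% SDS-PAGE and transferred to PVDF. Blocked in 5% milk, probed with primary antibodies for 3 h at room temperature or overnight at 4 °C, detected by ECL.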
On the technique in general: Immunoblotting shows a protein as a band on a membrane.

In experiment [3] the test system is Mus musculus. In words: Effect on […] level in serum of OVX-induced bone loss ICR mouse model at 2 mg/kg, po for 12 weeks by ELISA (reference value: 8.2 +/- 0.4 mg/dl). The class given is functional. For orientation: An ELISA detects its analyte on a solid surface through an enzyme-linked reagent.
Experiment [4] relates to Osteoclast. The experiment in a line: Inhibition of RANKL/M-CSF-induced osteoclast differentiation in mouse bone marrow-derived osteoclasts assessed as downregulation of c-Fos protein expression up to 4 uM after 48 hrs by Western blot analysis. In kind it is functional, cell-based. The procedure, abridged: (§2)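 Mouse bone marrow cells were taken from 4-week-old mice and primed 24 h in 30 ng/mL M-CSF. They were then given 100 ng/mL RANKL plus 30 ng/mL M-CSF, with or without compound, for 48 h. Lysates were made in boiling SDS buffer and quantified by BCA. 40–50 μg was run on SDS-PAGE and immunoblotted on PVDF with β-actin reference and ECL read-out.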

The subject of experiment [5] is MC3T3-E1. In words: Induction of OCN mRNA expression in mouse MC3T3-E1 cells up to 4 uM after 48 hrs in presence of ascorbic acid and beta-glycerophosphate by real-time PCR analysis.
Experiment [6] relates to Mus musculus. The experiment in a line: Effect on alkaline phosphatase activity in serum of OVX-induced bone loss ICR mouse model at 10 mg/kg, po for 12 weeks using p-NPP as substrate (reference value: 84.9 +/- 4.2 U/L). The class given is functional.
The species entered for experiment [7] is Mus musculus. The experiment in a line: Activation of Wnt signaling pathway in mouse MC3T3-E1 cells assessed as upregulation of C-Myc protein expression after 48 hrs in presence of ascorbic acid and beta-glycerophosphate by Western blot analysis. In kind it is cell-based. In short, it runs like this:
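MC3T3-E1 cells with 400 μM ascorbic acid and 5 mM β-glycerophosphate, with or without compound, for 48 h. Whole-cell lysates (40−50 μg, BCA) separated by SDS-PAGE, blotted to PVDF. c-Myc and cyclin D1 probed with primary antibodies, then secondary antibody for 90 min, read by chemiluminescence.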

The target of experiment [8] is T1, Catenin beta-1 (Mus musculus) (UniProt Q02248).
T1 sequence (whole entry): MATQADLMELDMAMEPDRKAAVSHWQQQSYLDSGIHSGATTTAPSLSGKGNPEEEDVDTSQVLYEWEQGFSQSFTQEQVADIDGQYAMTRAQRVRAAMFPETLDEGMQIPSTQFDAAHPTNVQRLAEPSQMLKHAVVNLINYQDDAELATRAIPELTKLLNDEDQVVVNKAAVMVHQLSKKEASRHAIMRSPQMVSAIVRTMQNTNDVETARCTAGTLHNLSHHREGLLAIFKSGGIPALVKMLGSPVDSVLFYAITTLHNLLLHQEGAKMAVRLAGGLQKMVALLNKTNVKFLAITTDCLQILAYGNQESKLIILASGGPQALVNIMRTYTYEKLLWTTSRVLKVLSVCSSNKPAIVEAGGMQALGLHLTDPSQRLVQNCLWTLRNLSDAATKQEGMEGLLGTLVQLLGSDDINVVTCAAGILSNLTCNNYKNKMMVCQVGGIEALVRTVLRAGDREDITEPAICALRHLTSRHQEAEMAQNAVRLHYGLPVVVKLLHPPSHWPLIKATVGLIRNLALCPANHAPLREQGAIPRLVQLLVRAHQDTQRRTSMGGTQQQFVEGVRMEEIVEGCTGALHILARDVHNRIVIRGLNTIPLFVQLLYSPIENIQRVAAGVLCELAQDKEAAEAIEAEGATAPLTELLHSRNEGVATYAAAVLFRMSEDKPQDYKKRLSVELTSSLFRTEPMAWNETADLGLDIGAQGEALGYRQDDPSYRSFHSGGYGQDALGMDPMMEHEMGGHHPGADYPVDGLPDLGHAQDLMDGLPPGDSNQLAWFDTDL
In words: Downregulation of beta-catenin phosphorylated protein expression in mouse MC3T3-E1 cells up to 4 uM after 48 hrs in presence of ascorbic acid and beta-glycerophosphate by Western blot analysis. The class given is cell-based. The procedure, abridged: as §1

For experiment [9], the system named is Mus musculus. The experiment in a line: Effect on TRAP activity in serum of OVX-induced bone loss ICR mouse model at 2 mg/kg, po for 12 weeks (reference value: 19.8 +/- 1.0 U/L). In kind it is functional.
The subject of experiment [10] is Mus musculus. The experiment in a line: Effect on alkaline phosphatase activity in serum of OVX-induced bone loss ICR mouse model at 2 mg/kg, po for 12 weeks using p-NPP as substrate (reference value: 84.9 +/- 4.2 U/L). In kind it is functional.
Experiment [11] concerns Mus musculus. In words: Effect on C-terminal telopeptide level in serum of OVX-induced bone loss ICR mouse model at 5 mg/kg, po for 12 weeks by ELISA (reference value: 95.7 +/- 3.8 ng/ml). The class given is functional.
Experiment [12] is filed under the species Mus musculus. In words: Activation of Wnt signaling pathway in mouse MC3T3-E1 cells assessed as increase in BMP2 protein expression up to 4 uM after 48 hrs in presence of ascorbic acid and beta-glycerophosphate by Western blot analysis. In kind it is cell-based. The procedure, abridged: as §1
Experiment [13] concerns Osteoclast. The experiment in a line: Inhibition of RANKL/M-CSF-induced osteoclast differentiation in mouse bone marrow-derived osteoclasts assessed as downregulation of TRAP protein expression up to 4 uM after 48 hrs by Western blot analysis. The class given is functional, cell-based. In short, it runs like this: as §2
Experiment [14] has as its system Mus musculus. In words: Effect on calcium level in serum of OVX-induced bone loss ICR mouse model at 10 mg/kg, po for 12 weeks by ELISA (reference value: 9.3 +/- 0.3 mg/dl). The class given is functional.
The subject of experiment [15] is Mus musculus. In words: Effect on calcium level in serum of OVX-induced bone loss ICR mouse model at 2 mg/kg, po for 12 weeks by ELISA (reference value: 9.3 +/- 0.3 mg/dl). In kind it is functional.
Experiment [16] has as its system Mus musculus. The experiment in a line: Effect on C-terminal telopeptide level in serum of OVX-induced bone loss ICR mouse model at 10 mg/kg, po for 12 weeks by ELISA (reference value: 95.7 +/- 3.8 ng/ml). In kind it is functional.
For experiment [17], the system named is MC3T3-E1. The experiment in a line: Upregulation of beta-catenin protein expression in mouse MC3T3-E1 cells after 48 hrs in presence of ascorbic acid and beta-glycerophosphate by Western blot analysis. In kind it is functional, cell-based.
For experiment [18], the system named is Mus musculus. The experiment in a line: Anti-osteoporotic activity in ovariectomized ICR mouse assessed as suppression of changes in structure model index levels in femur at 2 to 10 mg/kg, po after 12 weeks by microcomputed tomography. In kind it is functional, organism-based.

The source made the active and inactive calls. No cut-off for these calls is given here.

The record followed here is ChEMBL document CHEMBL4052590, “Anti-Osteoporotic Activity of Harpagoside by Upregulation of the BMP2 and Wnt Signaling Pathways in Osteoblasts and Suppression of Differentiation in Osteoclasts” (J Nat Prod, 2017).

In the case of `C[C@]1(OC(=O)/C=C/c2ccccc2)C[C@@H](O)[C@]2(O)C=CO[C@@H](O[C@@H]3O[C@H](CO)[C@@H](O)[C@H](O)[C@H]3O)[C@@H]21` [HARPAGOSIDE], the inhibition result with Osteoclast [1], in the experiment on Osteoclast [4] and in the experiment on Osteoclast [13] was “Active” in each case. Further, the result (in the experiment filed under Mus musculus [2]; in the experiment with MC3T3-E1 [5]; in [8]; in the experiment listed under Mus musculus [12]; in the experiment on Mus musculus [18]) was Active. The Activity in the experiment with Mus musculus [3] was 7.9 mg/dL; in the experiment with Mus musculus [6], 78.8 U/L; in the experiment listed under Mus musculus [7] it was “Dose-dependent effect”; in the experiment with Mus musculus [9], 10.4 U/L; in the experiment on Mus musculus [10], 78.5 U/L; with Mus musculus [11], 85.9 ng/mL. Also, the Activity in the experiment on Mus musculus [14] is 10.3 mg/dL; with Mus musculus [15], 9.3 mg/dL; in the experiment with Mus musculus [16] it was 80.7 ng/mL; with MC3T3-E1 [17], “Dose-dependent effect”.
